One data set concerns the target Cytochrome P450 3A4 (Homo sapiens, UniProt P08684). As to the kind of experiment: Inhibition of CYP3A4 activity in human liver microsomes using midazolam as a substrate by LC/MS analysis. It is filed as ADME. Background: Liver microsomes are vesicles of endoplasmic reticulum, rich in cytochrome P450 enzymes.
The test system of data set [1] is Rattus norvegicus. Description: Inhibition of MetAP2 level in Sprague-Dawley rat whole blood assessed as free enzyme level at 0.3 mg/kg, iv by ELISA. It is filed as functional, organism-based. The arrangement: dose 0.3 mg/kg. A digest of the protocol:
(§1)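 Male Sprague-Dawley rats (200-225 g, n=3 per group) were dosed once IV at 0.3 mg/kg or PO at 0.3 or 3.0 mg/kg, in 11% HPCD in water. Blood, liver, lung, thymus and pooled non-mesenteric lymph nodes were taken at ~24 h and lysed or homogenized with NP-40. Free MetAP2 was measured by ELISA and expressed as % of vehicle.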

Data set [2] relates to Rattus norvegicus. Description: Inhibition of MetAP2 level in Sprague-Dawley rat thymus assessed as free enzyme level at 0.3 mg/kg, iv by ELISA. Format: functional, organism-based. The arrangement: dose 0.3 mg/kg. A digest of the protocol:
as §1
A general note: An ELISA detects its analyte on a solid surface through an enzyme-linked reagent.

The test system of data set [3] is Rattus norvegicus. Description: Inhibition of MetAP2 level in Sprague-Dawley rat lung assessed as free enzyme level at 0.3 mg/kg, iv by ELISA. Format: functional, organism-based. The arrangement: dose 0.3 mg/kg. A digest of the protocol:
as §1

For data set [4], the system named is Liver microsome. As to the kind of experiment: Metabolic stability in human liver microsomes assessed as retention time of ((3R,4S,5S,6R)-4-((2R,3R)-3-((E)-4-hydroxy-3-methylbut-2-en-1-yl)-2-methyloxiran-2-yl)-5-methoxy-1-oxaspiro[2.5]octan-6-yl((R)-1-amino-3-methyl-1-oxobutan-2-yl)carbamate) at 5 mM by LC/MS analysis. It is filed as ADME. To be noted: 5000 µM. In a few lines: (§2)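 Liver microsomes (pooled male/female) in 100 mM KPO4 pH 7.4 with PPI-2458 (5 mM stock), pre-incubated 5 min at 37°C, then 10 mM NADPH added; 20 min at 37°C with shaking. Time-zero and no-NADPH controls. Quenched with CH3CN; supernatant dried and redissolved in water. Analysed by LC-MS, ESI+ full scan 300–800 amu, C18 column, 10→50% B gradient.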

Data set [5] concerns Liver microsome. As to the kind of experiment: Metabolic stability in dog liver microsomes assessed as retention time of ((3R,4S,5S,6R)-5-methoxy-4-((2R,3R)-2-methyl-3-(3-methylbut-2-en-1-yl)oxiran-2-yl)-1-oxaspiro[2.5]octan-6-yl ((R)-1-amino-3-hydroxy-3-methyl-1-oxobutan-2-yl)carbamate) at 5 mM by LC/MS analysis. Format: ADME, Canis lupus familiaris. Conditions: 5000 µM.
For data set [6], the system named is Liver microsome. Description: Metabolic stability in dog liver microsomes assessed as retention time of ((3R,4S,5S,6R)-4-((2R,3R)-3-(((R)-3,3-dimethyloxiran-2-yl)methyl)-2-methyloxiran-2-yl)-5-methoxy-1-oxaspiro[2.5]octan-6-yl ((R)-1-amino-3-methyl-1-oxobutan-2-yl)carbamate) at 5 mM by LC/MS analysis. Format: ADME, Canis lupus familiaris. To be noted: 5000 µM.

Data set [7] relates to Liver. As to the kind of experiment: Metabolic stability in mouse liver microsomes assessed as retention time of ((3R,4S,5S,6R)-4-((2R,3R)-3-(((S)-3,3-dimethyloxiran-2-yl)methyl)-2-methyloxiran-2-yl)-5-methoxy-1-oxaspiro[2.5]octan-6-yl ((R)-1-amino-3-methyl-1-oxobutan-2-yl)carbamate) at 5 mM by LC/MS analysis. Format: ADME. Conditions: 5000 µM. A digest of the protocol: as §2

For data set [8], the system named is Rattus norvegicus. As to the kind of experiment: Inhibition of MetAP2 level in Sprague-Dawley rat liver assessed as free enzyme level at 0.3 mg/kg, po by ELISA. Format: functional, organism-based. The arrangement: dose 0.3 mg/kg. In a few lines: as §1
Data set [9] deals with Rattus norvegicus. As to the kind of experiment: Inhibition of MetAP2 level in Sprague-Dawley rat liver assessed as free enzyme level at 3 mg/kg, po by ELISA. Format: functional, organism-based. The arrangement: dose 3 mg/kg. A digest of the protocol: as §1
Data set [10] deals with Rattus norvegicus. Description: Inhibition of MetAP2 level in Sprague-Dawley rat liver assessed as free enzyme level at 0.3 mg/kg, iv by ELISA. It is filed as functional, organism-based. The arrangement: dose 0.3 mg/kg. A digest of the protocol: as §1
Data set [11] relates to Liver. Description: Metabolic stability in mouse liver microsomes assessed as retention time of ((3R,4S,5S,6R)-4-((2R,3R)-3-(((R)-3,3-dimethyloxiran-2-yl)methyl)-2-methyloxiran-2-yl)-5-methoxy-1-oxaspiro[2.5]octan-6-yl ((R)-1-amino-3-methyl-1-oxobutan-2-yl)carbamate) at 5 mM by LC/MS analysis. Format: ADME. To be noted: 5000 µM. In a few lines:
as §2

Data set [12] deals with Liver microsome. As to the kind of experiment: Metabolic stability in rat liver microsomes assessed as retention time of ((3R,4S,5S,6R)-4-((2R,3R)-3-(((S)-3,3-dimethyloxiran-2-yl)methyl)-2-methyloxiran-2-yl)-5-methoxy-1-oxaspiro[2.5]octan-6-yl ((R)-1-amino-3-methyl-1-oxobutan-2-yl)carbamate) at 5 mM by LC/MS analysis. To be noted: 5000 µM. Format: ADME. A digest of the protocol: as §2

Data set [13] concerns CYP3A4 (Homo sapiens). As to the kind of experiment: Activity of human recombinant CYP3A4 assessed as ((3R,4S,5S,6R)-4-((2R,3R)-3-((E)-4-hydroxy-3-methylbut-2-en-1-yl)-2-methyloxiran-2-yl)-5-methoxy-1-oxaspiro[2.5]octan-6-yl((R)-1-amino-3-methyl-1-oxobutan-2-yl)carbamate) formation. To be noted: recombinant enzyme.
In data set [14] the test system is CYP3A4 (Homo sapiens). Description: Activity of human recombinant CYP3A4 assessed as ((3R,4S,5S,6R)-4-((2R,3R)-3-(((S)-3,3-dimethyloxiran-2-yl)methyl)-2-methyloxiran-2-yl)-5-methoxy-1-oxaspiro[2.5]octan-6-yl ((R)-1-amino-3-methyl-1-oxobutan-2-yl)carbamate) formation. Conditions: recombinant enzyme.
For data set [15], the system named is CYP3A5 (Homo sapiens). As to the kind of experiment: Activity of human recombinant CYP3A5 assessed as ((3R,4S,5S,6R)-4-((2R,3R)-3-(((S)-3,3-dimethyloxiran-2-yl)methyl)-2-methyloxiran-2-yl)-5-methoxy-1-oxaspiro[2.5]octan-6-yl ((R)-1-amino-3-methyl-1-oxobutan-2-yl)carbamate) formation. To be noted: recombinant enzyme.
The subject of data set [16] is CYP3A4 (Homo sapiens). As to the kind of experiment: Ratio of Vmax to Km for human recombinant CYP3A4 assessed as ((3R,4S,5S,6R)-4-((2R,3R)-3-(((S)-3,3-dimethyloxiran-2-yl)methyl)-2-methyloxiran-2-yl)-5-methoxy-1-oxaspiro[2.5]octan-6-yl ((R)-1-amino-3-methyl-1-oxobutan-2-yl)carbamate) formation. To be noted: recombinant enzyme.
Data set [17] concerns CYP3A5 (Homo sapiens). As to the kind of experiment: Ratio of Vmax to Km for human recombinant CYP3A5 assessed as ((3R,4S,5S,6R)-4-((2R,3R)-3-(((S)-3,3-dimethyloxiran-2-yl)methyl)-2-methyloxiran-2-yl)-5-methoxy-1-oxaspiro[2.5]octan-6-yl ((R)-1-amino-3-methyl-1-oxobutan-2-yl)carbamate) formation. Conditions: recombinant enzyme.
Data set [18] relates to CYP3A5 (Homo sapiens). Description: Activity of human recombinant CYP3A5 assessed as ((3R,4S,5S,6R)-4-((2R,3R)-3-((E)-4-hydroxy-3-methylbut-2-en-1-yl)-2-methyloxiran-2-yl)-5-methoxy-1-oxaspiro[2.5]octan-6-yl((R)-1-amino-3-methyl-1-oxobutan-2-yl)carbamate) formation per pmol of enzyme.
Data set [19] has as its system CYP3A4 (Homo sapiens). Description: Activity of human recombinant CYP3A4 assessed as ((3R,4S,5S,6R)-4-((2R,3R)-3-(((R)-3,3-dimethyloxiran-2-yl)methyl)-2-methyloxiran-2-yl)-5-methoxy-1-oxaspiro[2.5]octan-6-yl ((R)-1-amino-3-methyl-1-oxobutan-2-yl)carbamate) formation per pmol of enzyme.

The structures appear in SMILES notation. Activity calls are given as the source filed them. The rule behind the calls is not given here.

Sequence of Cytochrome P450 3A4 (P08684 whole entry): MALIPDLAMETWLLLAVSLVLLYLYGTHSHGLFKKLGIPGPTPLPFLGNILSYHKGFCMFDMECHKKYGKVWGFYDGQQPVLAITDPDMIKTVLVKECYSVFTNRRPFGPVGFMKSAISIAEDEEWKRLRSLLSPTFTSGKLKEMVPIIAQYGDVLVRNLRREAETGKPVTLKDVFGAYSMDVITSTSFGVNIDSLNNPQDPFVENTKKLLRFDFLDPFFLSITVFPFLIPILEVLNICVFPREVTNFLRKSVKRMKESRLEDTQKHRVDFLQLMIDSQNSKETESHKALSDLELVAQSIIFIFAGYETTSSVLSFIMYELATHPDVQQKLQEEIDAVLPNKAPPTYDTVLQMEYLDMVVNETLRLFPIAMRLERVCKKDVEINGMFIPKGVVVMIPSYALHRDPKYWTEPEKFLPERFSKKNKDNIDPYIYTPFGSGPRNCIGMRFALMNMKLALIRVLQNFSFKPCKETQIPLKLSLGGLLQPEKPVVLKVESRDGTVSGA

A word on the Ki: it is a measure of affinity in units of concentration, obtained from inhibition or displacement. In general, Km refers to the substrate concentration at which the rate is half of its maximum. The term Vmax denotes the top rate of the reaction or transport when substrate is in excess. `CO[C@@H]1[C@H](OC(=O)N[C@@H](C(N)=O)C(C)C)CC[C@]2(CO2)[C@H]1[C@@]1(C)O[C@@H]1CC=C(C)C` [PPI-2458] showed a Ki at Cytochrome P450 3A4 of 58 µM. For the same molecule, the inhibition result in the data set on Rattus norvegicus [1], in the data set on Rattus norvegicus [2], in the data set with Rattus norvegicus [3], with Rattus norvegicus [8], in the data set with Rattus norvegicus [9] and in the data set on Rattus norvegicus [10] was “Active” each time. Moreover, the Drug metabolism result with Liver microsome [4], in the data set with Liver microsome [5], with Liver microsome [6], with Liver [7], in the data set with Liver [11] and with Liver microsome [12] was “metabolite_detected” each time. In addition, the Km came to 15 µM in the data set on CYP3A4 (Homo sapiens) [13], 15 µM in the data set on CYP3A4 (Homo sapiens) [14] and 17 µM with CYP3A5 (Homo sapiens) [15]. The Vmax/Km was determined as 0.19 µL/min in the data set on CYP3A4 (Homo sapiens) [16] and 0.09 µL/min in the data set on CYP3A5 (Homo sapiens) [17]. Moreover, the Vmax in the data set on CYP3A5 (Homo sapiens) [18] is 0.8 pmol/min; in the data set with CYP3A4 (Homo sapiens) [19], 2.7 pmol/min.
